The target of data set [1] is GABA-A receptor; anion channel. The data set is described as follows: In vitro potency measured against [3H]diazepam at the benzodiazepine receptor in rat. The procedure, abridged:
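Male Sprague-Dawley rats (175-250 g); cerebral cortex homogenized in 50 mM Tris-HCl pH 7.4 and washed by repeated centrifugation at 2000g. Membranes incubated with 2 nM [3H]diazepam for 60-90 min at 0-4 °C, then filtered. Nonspecific binding defined with 10 µM flunitrazepam. Six or more concentrations; IC50 from Hill plots; mean of at least three determinations.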

The nature of data set [2]: Partition coefficient (logP). It counts as physicochemical. Particulars: octanol/water. The procedure, abridged: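 Crude octanol/water log P calculated from tabulated fragmentation constants; for one hydroxy analogue also determined experimentally.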
Data set [3] has as its system Mus musculus. The data set is described as follows: Convulsant effects in mice treated with PTZ (40 mg/kg) dose. Format: functional.
In data set [4] the test system is Mus musculus. The data set is described as follows: Antagonism of Diazepam (2.5 mg/kg) anticonvulsant effects in mice treated with PTZ (80 mg/kg). Format: functional. The procedure, abridged: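 Male NIH mice in groups of 10 received graded ip doses in Emulphor/saline 1:9, or vehicle. Diazepam 2.5 mg/kg ip followed 15 min later, then PTZ 80 mg/kg 15 min after that. ED50 is the dose antagonizing diazepam's protection against tonic/clonic convulsions in 50% of mice. Highest dose tested was 30 or 40 mg/kg.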

Data set [5] concerns the target GABA-A receptor; anion channel. The data set is described as follows: In vitro inhibition of [3H]flunitrazepam binding to rat GABA-A Benzodiazepine receptor. It counts as protein-complex assay.

pIC50: −log10 of the molar value. Bounds are passed on as bounds.

For orientation: pIC50 means −log10 of the IC50, conventionally taken in molar units. Read a high pIC50 as a small IC50. Consider `c1ccc(COc2ccc3c(c2)[nH]c2c3ncc3[nH]c4ccccc4c32)cc1`, for which, in data set [1], the negative-log IC50 (pIC50) was below 5.40.

The compound `c1ccc(COc2cccc3[nH]c4c5c6ccccc6nc-5c[nH]c4c23)cc1` showed a pIC50 in data set [1] below 5.40.

As for `c1ccc(COc2ccc3[nH]c4c5c6ccccc6nc-5c[nH]c4c3c2)cc1`, the pIC50 in data set [1] was 5.80.

Turning to `Cc1ccc2[nH]c3c4c5ccccc5nc-4c[nH]c3c2c1`, the pIC50 in data set [1] was 6.65.

With `Brc1ccc2[nH]c3cnc4c5ccccc5[nH]c4c3c2c1`, the pIC50 in data set [1] is 8.22.

`Brc1ccc2[nH]c3c(ncc4[nH]c5ccc(Br)cc5c43)c2c1` gave a pIC50 in data set [1] below 6.49.

As to `Oc1cccc2[nH]c3c4c5ccccc5nc-4c[nH]c3c12`, the pIC50 in data set [1] is 6.24.

In data set [1], `O=[N+]([O-])c1ccc2[nH]c3c[nH]c4c5cc(Cl)ccc5nc-4c3c2c1` had a pIC50 of 5.92.

By logP is commonly meant the decadic logarithm of the partition coefficient of the neutral form, usually between octanol and water. A higher logP goes with higher lipophilicity. The compound `c1ccc2c(c1)[nH]c1c2ncc2[nH]c3ccccc3c21` registered a logP in data set [2] of 3.87.

Broadly, the ED50 is the midpoint of the dose-response relation. A high value points to a need for a large dose. In the case of `Oc1ccc2[nH]c3c4c5ccccc5nc-4c[nH]c3c2c1`, the ED50 in data set [3] and in data set [4] was above 40 mg/kg throughout. The compound further had a pIC50 in data set [1] of 6.94.

`O=[N+]([O-])c1ccc2[nH]c3c[nH]c4c5ccccc5nc-4c3c2c1` showed a pIC50 in data set [1] of 8.40.

For `Nc1ccc2[nH]c3c[nH]c4c5ccccc5nc-4c3c2c1`, the pIC50 in data set [1] was 7.36.

Take `Cc1cccc2c1[nH]c1c3c4ccccc4nc-3c[nH]c12`: the pIC50 in data set [1] is 7.08.

With `Cc1ccc2c(c1)[nH]c1c3c4ccccc4nc-3c[nH]c12`, the logP in data set [2] was 4.53. Further, the 50% effective dose (ED50) in data set [3] and in data set [4] was above 40 mg/kg each time. This compound also showed a pIC50 in data set [1] of 8.10.

Take `Clc1ccc2c(c1)[nH]c1c2ncc2[nH]c3ccccc3c21`: the logP in data set [2] was 4.58. Moreover, the ED50 in data set [3] was above 30 mg/kg.

`CCc1nc2c3ccccc3[nH]c2c2c1[nH]c1ccccc12`: in data set [1], the pIC50 was 6.60.

`O=S(=O)(O)c1ccc2[nH]c3c(ncc4[nH]c5ccc(S(=O)(=O)O)cc5c43)c2c1` had a pIC50 in data set [1] of 5.30.

On to `Cn1c2ccccc2c2[nH]cc3nc4ccccc4c-3c21`, for which, in data set [1], the pIC50 was 6.80.

As for `Brc1ccc2c(c1)[nH]c1c3c4ccccc4nc-3c[nH]c12`, the logP in data set [2] stood at 4.73. Also, the ED50 in data set [3] and in data set [4] was above 40 mg/kg throughout. In data set [1], the pIC50 was 7.72.

`Brc1ccc2[nH]c3c4c5ccccc5nc-4c[nH]c3c2c1`: the pIC50 in data set [1] is 6.12.

For the compound `Brc1cccc2c1[nH]c1c3c4ccccc4nc-3c[nH]c12`, in data set [1], the pIC50 was 7.55.

`COc1cccc2[nH]c3c4c5ccccc5nc-4c[nH]c3c12` showed a pIC50 in data set [1] of 6.60.

Turning to `COc1ccc2c(c1)[nH]c1c3c4ccccc4nc-3c[nH]c12.Cl`, in data set [2], the lipophilicity (logP) came out at 4.04. In addition, the ED50 in data set [3] was determined as 7 mg/kg; in data set [4], 3.9 mg/kg. In data set [1], this compound showed a pIC50 of 8.10.

The compound `Fc1ccc2c(c1)[nH]c1c3c4ccccc4nc-3c[nH]c12` returned a logP in data set [2] of 4.01. Further, the ED50 in data set [3] and in data set [4] was above 30 mg/kg in each case.

For the compound `Oc1ccc2c(c1)[nH]c1c3c4ccccc4nc-3c[nH]c12`, the logP in data set [2] came to 0.95. Besides, the ED50 in data set [3] and in data set [4] was above 40 mg/kg each time. The pIC50 in data set [1] is 8.22.

On to `Nc1ccc2[nH]c3c[nH]c4c5ccc(Cl)cc5nc-4c3c2c1`, for which the pIC50 in data set [1] was 7.01.

`Cc1cccc2[nH]c3c4c5ccccc5nc-4c[nH]c3c12` gave a pIC50 in data set [1] below 5.30.

Consider `Nc1ccc2[nH]c3c[nH]c4c5cc(Cl)ccc5nc-4c3c2c1`, for which the pIC50 in data set [1] is below 6.46.

In data set [2], `Fc1ccc2[nH]c3c4c5ccccc5nc-4c[nH]c3c2c1` displayed a logP of 4.01. Moreover, the ED50 in data set [3] is above 30 mg/kg. The pIC50 in data set [1] was 8.22.

`Clc1ccc2[nH]c3c[nH]c4c5cccc(Cl)c5nc-4c3c2c1` gave a pIC50 in data set [1] of 6.51.

As to `Cn1c2ccccc2c2c3nc4ccccc4c-3[nH]cc21`, the pIC50 in data set [1] was 5.94.

In the case of `O=[N+]([O-])c1ccc2[nH]c3c[nH]c4c5ccc(Cl)cc5nc-4c3c2c1`, the pIC50 in data set [1] was 6.90.

Compound `CC(C)(C)C(=O)Oc1ccc2c(c1)[nH]c1c3c4ccccc4nc-3c[nH]c12` had a pIC50 in data set [5] of 6.70. The same compound registered an ED50 in data set [3] of 17.5 mg/kg.

The record behind these values is ChEMBL document CHEMBL1124900, “Synthesis of substituted 7,12-dihydropyrido[3,2-b:5,4-b']diindoles: rigid planar benzodiazepine receptor ligands with inverse agonist/antagonist properties” (J Med Chem, 1990).
